Measurements from ChEMBL document CHEMBL3352570, “ST7612AA1, a thioacetate-ω(γ-lactam carboxamide) derivative selected from a novel generation of oral HDAC inhibitors” (J Med Chem, 2014).
pIC50: −log10 of the molar value. The source made the active and inactive calls. No cut-off for these calls is given here.

What was measured:
NCI-H460 = assay: Cytotoxicity against human NCI-H460 cells after 24 hrs by SRB assay; type: functional, cell-based; conditions: NCI-H460, 24 h
In short: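 NCI-H460 cells were grown in RPMI-1640 with L-glutamine, 10% heat-inactivated FCS and 50 μg/mL gentamicin. Cells were seeded at about 10% confluence and allowed to recover for 24 h. They were exposed to varying concentrations for 24 h, washed, then cultured a further 48 h. Surviving cells were measured by SRB. IC50 is the 50% reduction in cell number versus vehicle, from dose–response curve fitting; means of at least three experiments.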

Histone deacetylase 3 [1] = target: T1, Histone deacetylase 3 (Homo sapiens, UniProt O15379); assay: Inhibition of HDAC3 (unknown origin) using fluorogenic tetrapeptide RHKK(Ac) substrate by fluorescence assay
T1 sequence (O15379 whole entry): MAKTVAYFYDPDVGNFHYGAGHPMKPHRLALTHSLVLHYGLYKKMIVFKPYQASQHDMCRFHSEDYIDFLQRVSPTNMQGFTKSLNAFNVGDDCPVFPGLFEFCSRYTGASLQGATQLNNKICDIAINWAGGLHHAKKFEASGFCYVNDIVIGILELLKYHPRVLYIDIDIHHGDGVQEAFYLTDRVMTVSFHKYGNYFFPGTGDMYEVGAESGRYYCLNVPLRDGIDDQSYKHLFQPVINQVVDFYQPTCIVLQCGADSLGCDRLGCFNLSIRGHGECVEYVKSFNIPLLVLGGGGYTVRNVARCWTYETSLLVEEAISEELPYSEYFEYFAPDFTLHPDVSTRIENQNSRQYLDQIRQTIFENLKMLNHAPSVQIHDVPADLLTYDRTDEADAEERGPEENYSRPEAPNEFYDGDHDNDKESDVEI

[2] = target: T2, Polyamine deacetylase HDAC10 (Homo sapiens, UniProt Q969S8); assay: Inhibition of HDAC10 (unknown origin) using fluorogenic tetrapeptide RHKK(Ac) substrate by fluorescence assay
T2 sequence (Q969S8 whole entry): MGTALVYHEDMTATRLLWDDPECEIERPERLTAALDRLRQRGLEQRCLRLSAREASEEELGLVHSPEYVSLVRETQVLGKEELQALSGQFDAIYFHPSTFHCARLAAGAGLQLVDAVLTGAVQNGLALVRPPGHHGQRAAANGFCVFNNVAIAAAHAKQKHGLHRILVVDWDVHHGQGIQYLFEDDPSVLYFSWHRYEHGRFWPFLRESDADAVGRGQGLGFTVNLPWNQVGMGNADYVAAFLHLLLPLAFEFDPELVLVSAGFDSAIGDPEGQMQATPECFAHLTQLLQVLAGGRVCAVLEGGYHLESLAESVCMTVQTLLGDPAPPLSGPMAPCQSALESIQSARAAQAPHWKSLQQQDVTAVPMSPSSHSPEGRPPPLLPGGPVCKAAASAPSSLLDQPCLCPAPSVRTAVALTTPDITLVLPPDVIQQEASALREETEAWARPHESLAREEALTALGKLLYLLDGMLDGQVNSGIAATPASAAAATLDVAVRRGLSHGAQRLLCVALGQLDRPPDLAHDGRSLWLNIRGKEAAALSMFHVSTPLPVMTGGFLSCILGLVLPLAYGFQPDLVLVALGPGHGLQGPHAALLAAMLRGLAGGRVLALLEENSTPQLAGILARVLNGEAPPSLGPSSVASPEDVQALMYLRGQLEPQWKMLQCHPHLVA

Histone deacetylase 11 = target: T3, Histone deacetylase 11 (Homo sapiens, UniProt Q96DB2); assay: Inhibition of HDAC11 (unknown origin) using fluorogenic tetrapeptide RHKK(Ac) substrate by fluorescence assay
T3 sequence (Q96DB2 whole entry): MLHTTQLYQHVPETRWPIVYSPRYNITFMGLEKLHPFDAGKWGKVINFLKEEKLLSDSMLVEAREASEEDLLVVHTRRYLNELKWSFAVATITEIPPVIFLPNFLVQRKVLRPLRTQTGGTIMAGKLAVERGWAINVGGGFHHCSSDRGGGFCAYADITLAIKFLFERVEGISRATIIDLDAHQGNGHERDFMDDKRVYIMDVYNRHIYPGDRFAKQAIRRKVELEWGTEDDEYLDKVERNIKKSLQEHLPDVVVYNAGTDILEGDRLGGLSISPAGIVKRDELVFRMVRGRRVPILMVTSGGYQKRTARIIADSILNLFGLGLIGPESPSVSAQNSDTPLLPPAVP

Histone deacetylase 8 = target: T4, Histone deacetylase 8 (Homo sapiens, UniProt Q9BY41); assay: Inhibition of HDAC8 (unknown origin) using fluorogenic tetrapeptide RHK(Ac)K(Ac) substrate by fluorescence assay
T4 sequence (Q9BY41 whole entry): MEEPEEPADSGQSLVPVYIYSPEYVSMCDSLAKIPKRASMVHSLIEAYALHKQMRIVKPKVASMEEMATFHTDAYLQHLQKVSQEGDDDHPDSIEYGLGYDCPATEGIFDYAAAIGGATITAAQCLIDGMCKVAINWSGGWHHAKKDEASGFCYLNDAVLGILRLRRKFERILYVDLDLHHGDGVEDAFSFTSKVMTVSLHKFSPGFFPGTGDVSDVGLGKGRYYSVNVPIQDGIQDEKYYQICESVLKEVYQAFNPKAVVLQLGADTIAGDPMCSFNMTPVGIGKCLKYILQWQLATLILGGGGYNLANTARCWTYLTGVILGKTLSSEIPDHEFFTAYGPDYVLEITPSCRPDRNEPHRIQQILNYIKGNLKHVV

Histone deacetylase 1 [3] = target: T5, Histone deacetylase 1 (Homo sapiens, UniProt Q13547); assay: Inhibition of HDAC1 (unknown origin) using fluorogenic tetrapeptide RHKK(Ac) substrate by fluorescence assay
T5 sequence (Q13547 whole entry): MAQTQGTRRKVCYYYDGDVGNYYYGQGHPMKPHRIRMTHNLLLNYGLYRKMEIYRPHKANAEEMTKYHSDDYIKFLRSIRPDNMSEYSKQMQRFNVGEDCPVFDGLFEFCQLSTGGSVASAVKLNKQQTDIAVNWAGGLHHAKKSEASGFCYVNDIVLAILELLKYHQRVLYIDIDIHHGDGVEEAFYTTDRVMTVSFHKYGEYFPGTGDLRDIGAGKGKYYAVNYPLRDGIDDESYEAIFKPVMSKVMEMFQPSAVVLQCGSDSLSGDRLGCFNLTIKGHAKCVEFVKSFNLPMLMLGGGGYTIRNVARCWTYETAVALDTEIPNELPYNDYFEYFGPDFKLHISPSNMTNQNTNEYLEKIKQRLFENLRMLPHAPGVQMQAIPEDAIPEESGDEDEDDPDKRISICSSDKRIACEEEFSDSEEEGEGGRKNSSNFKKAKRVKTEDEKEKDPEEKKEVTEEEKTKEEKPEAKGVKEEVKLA

[4] = target: T6, Protein deacetylase HDAC6 (Homo sapiens, UniProt Q9UBN7); assay: Inhibition of HDAC6 (unknown origin) using fluorogenic tetrapeptide RHKK(Ac) substrate by fluorescence assay
T6 sequence (Q9UBN7 whole entry): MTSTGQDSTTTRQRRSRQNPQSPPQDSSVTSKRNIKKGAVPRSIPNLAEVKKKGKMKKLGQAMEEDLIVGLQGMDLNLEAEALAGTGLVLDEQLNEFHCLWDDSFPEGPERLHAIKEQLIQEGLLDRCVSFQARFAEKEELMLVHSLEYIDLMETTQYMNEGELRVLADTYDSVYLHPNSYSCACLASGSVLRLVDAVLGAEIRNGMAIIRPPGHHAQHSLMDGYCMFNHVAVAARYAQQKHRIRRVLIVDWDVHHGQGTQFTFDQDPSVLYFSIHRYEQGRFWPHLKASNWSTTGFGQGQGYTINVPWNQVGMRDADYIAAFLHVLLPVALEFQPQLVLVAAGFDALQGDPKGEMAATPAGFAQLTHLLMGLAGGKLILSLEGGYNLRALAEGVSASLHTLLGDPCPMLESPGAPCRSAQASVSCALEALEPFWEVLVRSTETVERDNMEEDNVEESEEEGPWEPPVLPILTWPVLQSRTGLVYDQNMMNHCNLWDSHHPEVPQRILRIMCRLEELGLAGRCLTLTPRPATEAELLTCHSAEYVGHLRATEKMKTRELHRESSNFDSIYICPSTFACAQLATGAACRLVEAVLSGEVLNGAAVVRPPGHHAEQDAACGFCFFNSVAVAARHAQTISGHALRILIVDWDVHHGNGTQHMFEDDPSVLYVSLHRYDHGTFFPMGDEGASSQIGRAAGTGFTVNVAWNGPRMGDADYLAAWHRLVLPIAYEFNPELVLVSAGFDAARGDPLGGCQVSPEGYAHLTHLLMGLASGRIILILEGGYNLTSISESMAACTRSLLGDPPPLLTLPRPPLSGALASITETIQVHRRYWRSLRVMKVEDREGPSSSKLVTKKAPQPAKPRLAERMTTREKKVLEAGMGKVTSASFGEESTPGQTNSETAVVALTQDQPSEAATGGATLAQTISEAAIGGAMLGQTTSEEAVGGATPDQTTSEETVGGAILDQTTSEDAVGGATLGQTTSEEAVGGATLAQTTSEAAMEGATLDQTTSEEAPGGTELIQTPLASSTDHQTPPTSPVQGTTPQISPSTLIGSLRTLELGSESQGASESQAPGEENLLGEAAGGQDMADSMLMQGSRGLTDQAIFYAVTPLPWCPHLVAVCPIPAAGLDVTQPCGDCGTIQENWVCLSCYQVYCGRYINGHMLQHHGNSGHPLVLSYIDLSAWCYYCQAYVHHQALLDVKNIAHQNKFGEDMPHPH

Histone deacetylase 2 [5] = target: T7, Histone deacetylase 2 (Homo sapiens, UniProt Q92769); assay: Inhibition of HDAC2 (unknown origin) using fluorogenic tetrapeptide RHKK(Ac) substrate by fluorescence assay
T7 sequence (Q92769 whole entry): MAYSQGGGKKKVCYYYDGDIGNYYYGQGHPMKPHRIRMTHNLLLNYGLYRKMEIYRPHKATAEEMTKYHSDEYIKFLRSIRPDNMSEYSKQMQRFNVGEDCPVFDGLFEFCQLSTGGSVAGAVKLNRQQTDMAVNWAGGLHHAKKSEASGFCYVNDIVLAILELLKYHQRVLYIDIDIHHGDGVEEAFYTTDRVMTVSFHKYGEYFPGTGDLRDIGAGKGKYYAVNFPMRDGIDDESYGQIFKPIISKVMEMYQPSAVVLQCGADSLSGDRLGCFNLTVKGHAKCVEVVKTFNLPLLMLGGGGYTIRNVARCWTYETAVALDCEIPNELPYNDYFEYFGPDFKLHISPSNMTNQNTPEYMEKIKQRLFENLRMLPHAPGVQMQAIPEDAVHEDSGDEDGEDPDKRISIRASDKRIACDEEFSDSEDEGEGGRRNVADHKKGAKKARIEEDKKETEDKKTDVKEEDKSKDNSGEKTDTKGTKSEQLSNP

Histone deacetylase 1 [6] = target: T5, Histone deacetylase 1; assay: Inhibition of HDAC1 (unknown origin) using fluorogenic tetrapeptide RHKK(Ac) substrate at <50 uM by fluorescence assay
In short: (§1)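 Fluorogenic assay with the tetrapeptide RHKK(Ac) substrate (p53 residues 379–382) at 50 μM.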

Histone deacetylase 3 [7] = target: T1, Histone deacetylase 3; assay: Inhibition of HDAC3 (unknown origin) using fluorogenic tetrapeptide RHKK(Ac) substrate at <50 uM by fluorescence assay; in short: as §1
Histone deacetylase 2 [8] = target: T7, Histone deacetylase 2; assay: Inhibition of HDAC2 (unknown origin) using fluorogenic tetrapeptide RHKK(Ac) substrate at <50 uM by fluorescence assay; in short: as §1

SMILES	pIC50 (Histone deacetylase 3 [1])	pIC50 [2]	pIC50 (Histone deacetylase 11)	pIC50 (Histone deacetylase 8)	pIC50 (Histone deacetylase 1 [3])	pIC50 [4]	pIC50 (Histone deacetylase 2 [5])	inhibition (Histone deacetylase 1 [6])	inhibition (Histone deacetylase 3 [7])	inhibition (Histone deacetylase 2 [8])	pIC50 (NCI-H460)
O=C1CCC[C@@H](C(=O)N[C@@H](CCCCCSSCCCCC[C@H](NC(=O)[C@@H]2CCCC(=O)N2)C(=O)Nc2ccccc2)C(=O)Nc2ccccc2)N1	–	–	–	–	–	–	–	–	–	–	5.27
CC(=O)SCCCCC[C@H](NC(=O)[C@@H]1CCC(=O)N1)C(=O)Nc1cccc(C)c1	–	–	–	–	–	–	–	–	–	–	7.22
CC(=O)SCCCCC[C@H](NC(=O)[C@H]1CCC(=O)N1)C(=O)Nc1cccc(C(F)(F)F)c1	–	–	–	–	–	–	–	–	–	–	7.52
CC(=O)SCCCCC[C@H](NC(=O)[C@H]1CCC(=O)N1)C(=O)Nc1cccc(C)c1	–	–	–	–	–	–	–	–	–	–	7.40
O=C(CCCCCCS)NCc1cccc(OCc2ccccc2)c1	5.53	5.52	5.74	6.04	5.50	5.75	4.85	–	–	–	–

Now from value to molecule, other results behind:

pIC50 (Histone deacetylase 3 [1])	pIC50 [2]	pIC50 (Histone deacetylase 11)	pIC50 (Histone deacetylase 8)	pIC50 (Histone deacetylase 1 [3])	pIC50 [4]	pIC50 (Histone deacetylase 2 [5])	inhibition (Histone deacetylase 1 [6])	inhibition (Histone deacetylase 3 [7])	inhibition (Histone deacetylase 2 [8])	SMILES	pIC50 (NCI-H460)
9.00	9.00	9.00	6.87	8.70	9.00	7.82	–	–	–	Cc1cccc(NC(=O)[C@H](CCCCCS)NC(=O)[C@@H]2CCCC(=O)N2)c1	–
8.00	7.96	8.22	6.38	7.82	8.22	7.17	–	–	–	O=C1CCC[C@@H](C(=O)N[C@@H](CCCCCS)C(=O)Nc2ccccc2)N1	–
8.52	8.40	8.30	6.97	8.40	8.70	7.85	–	–	–	Cc1cccc(NC(=O)[C@H](CCCCCS)NC(=O)[C@H]2CCC(=O)N2)c1	–
–	5.28	4.51	4.36	–	5.95	–	inactive	inactive	inactive	CC(C)(C)OC(=O)N[C@@H](CCCCCS)C(=O)NC1CCCC1	–
8.40	8.30	7.21	6.97	8.30	9.00	7.89	–	–	–	Cc1cccc(NC(=O)[C@H](CCCCCS)NC(=O)[C@@H]2CCC(=O)N2)c1	–
